Most compounds without a hit are left out; they make up all but 4.7% or so of the library.
MrgX1 agonist: human MrgX1 receptor agonism, primary screen; 310,000 compounds, 0.44% hits; B-score at 10 µM; Q96LB2; MrgX1-HEK293 cells, Fluo-4 calcium fluorescence, agonist mode; active compounds read high; AID 588627;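 active means calcium response B-score plate-corrected fluorescence ratio at least 3 library SD, with starting fluorescence B-score inside 5 SD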
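Test system: Stable human MrgX1 HEK293 cell line | Schedule: Overnight plating before 1 h dye loading | Read-out basis: Baseline-normalised fluorescence change ratio, B-scored | Detection: Kinetic calcium dye fluorescence, Fluo-4 NW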
RGS4 inh: human RGS4 inhibition; B-score at 10 µM; HEK293 M3R/RGS4 inducible, Fluo-4 calcium flux; active compounds read high; triggered by carbachol at its EC20; 310,000 compounds, 0.45% hits;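 active means B-score, a plate-corrected calcium signal, over three deviations above library mean, with baseline fluorescence within five deviations of library mean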;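 further: RGS4 expression induced by doxycycline in cells with stable M3 receptor; B-score is computed from the integrated fluorescence ratio over baseline after carbachol; higher B-score means a larger calcium signal and so more RGS4 inhibition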
Cl transport mod: modulates chloride dependent transport by human KCC2; Q9H2X9; KCC2 cells, thallium flux FluoZin-2 fluorescence; B-score of Tl+ flux slope (higher = more flux/activation; lower = inhibition) at 10 µM; 190,000 compounds, 2.2% hits;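 active means thallium flux slope and its plate-corrected score both differing from the plate sample mean at a set confidence after two filtering rounds, in either direction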;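 further: slope of fluorescence scaled to starting intensity during 10 to 20 s after thallium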
Target sequence (Q9H2X9 whole entry, looked up): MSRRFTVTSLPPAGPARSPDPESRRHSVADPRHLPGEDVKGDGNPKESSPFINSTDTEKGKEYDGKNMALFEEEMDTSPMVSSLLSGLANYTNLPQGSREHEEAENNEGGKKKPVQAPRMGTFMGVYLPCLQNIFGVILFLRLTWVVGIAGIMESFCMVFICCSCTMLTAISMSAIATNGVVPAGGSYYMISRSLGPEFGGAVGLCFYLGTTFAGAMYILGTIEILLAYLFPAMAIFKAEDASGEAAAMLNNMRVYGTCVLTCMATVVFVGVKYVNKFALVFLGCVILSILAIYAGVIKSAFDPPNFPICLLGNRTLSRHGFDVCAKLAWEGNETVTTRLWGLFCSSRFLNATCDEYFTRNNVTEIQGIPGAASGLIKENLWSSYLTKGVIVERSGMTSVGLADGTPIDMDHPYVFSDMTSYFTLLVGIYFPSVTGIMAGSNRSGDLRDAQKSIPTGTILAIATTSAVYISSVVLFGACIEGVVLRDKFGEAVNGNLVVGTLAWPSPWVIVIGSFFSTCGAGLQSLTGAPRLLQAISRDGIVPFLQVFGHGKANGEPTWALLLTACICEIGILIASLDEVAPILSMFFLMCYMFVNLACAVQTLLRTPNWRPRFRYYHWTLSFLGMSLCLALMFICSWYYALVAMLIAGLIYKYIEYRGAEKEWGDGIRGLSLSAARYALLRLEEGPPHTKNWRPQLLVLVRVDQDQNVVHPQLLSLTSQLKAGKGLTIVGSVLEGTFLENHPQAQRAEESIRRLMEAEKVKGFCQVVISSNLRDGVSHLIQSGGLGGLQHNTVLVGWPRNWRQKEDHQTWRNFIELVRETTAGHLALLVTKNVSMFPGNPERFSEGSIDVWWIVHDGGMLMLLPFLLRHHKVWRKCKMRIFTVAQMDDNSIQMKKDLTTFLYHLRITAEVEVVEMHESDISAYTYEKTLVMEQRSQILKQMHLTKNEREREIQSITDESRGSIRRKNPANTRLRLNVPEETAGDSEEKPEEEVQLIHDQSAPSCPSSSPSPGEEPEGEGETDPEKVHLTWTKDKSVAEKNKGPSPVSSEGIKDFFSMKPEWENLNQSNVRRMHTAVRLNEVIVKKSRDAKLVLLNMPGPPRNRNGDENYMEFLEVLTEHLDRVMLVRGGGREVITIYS
RGS4 pot: RGS4 potentiation or activation. HEK293 M3R/inducible RGS4, carbachol calcium flux Fluo4; active compounds read low. B-score at 10 µM. 310,000 compounds, 0.92% hits. AID 463111;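 active means B-score of the integrated calcium signal more than 4 SD below the library mean, with starting fluorescence not abnormally high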;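 further: negative B-score means reduced calcium response which marks RGS4 activation or potentiation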
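Assay system: Inducible-RGS4 HEK293 cells carrying M3 receptor | Schedule: Compound preincubation 20 min at room temperature before agonist | Signal: Kinetic calcium fluorescence imaging with Fluo4-AM dye, 2 µM | Read-out basis: B score from integrated fluorescence ratio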
MrgX1 antagonist: antagonists of human MrgX1 receptor | Q96LB2 | MRGX1-HEK293 calcium flux, Fluo-4, BAM8-22 antagonism; active compounds read low | B-score at 10 µM | 310,000 compounds, 1.3% hits | AID 588676;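 active means calcium-response B-score plate-corrected more than 3 library SD below zero, starting fluorescence within 5 deviations, no agonist response on first addition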;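 further: peak minus trough fluorescence over baseline after final BAM8-22 challenge near maximal dose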
MrgX1 PAM: human MrgX1 positive allosteric modulation, primary screen | Q96LB2 | MrgX1-HEK293, Fluo-4 calcium flux, FDSS; active compounds read high | B-score at 10 µM | 310,000 compounds, 0.63% hits;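 active means plate-corrected calcium response at least 3 library SD above typical, normal starting fluorescence, not activating the receptor alone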;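 further: compound read alongside a low EC10 to EC30 dose of BAM8-22 agonist; peak minus trough fluorescence over baseline measured at the second addition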
MrgX1 ant reconf: human MrgX1 receptor antagonism, re-confirmation screen; shares compounds with MrgX1 antagonist; MrgX1-HEK293, BAM8-22 calcium flux, Fluo-4; active compounds read low; remaining BAM8-22 calcium response % of control (active compounds read low), % at 10 µM; 2,300 compounds, 19% hits;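 active means remaining agonist calcium response no higher than 100% minus 3 SD of agonist-only control wells, with starting fluorescence near control levels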;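 further: agonist BAM8-22 given at a near maximal EC90 to ECmax level; peak minus minimum fluorescence divided by baseline after agonist addition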
HEK293 Ca flux: counter-screen for MrgX1 antagonists: effect in parental HEK293 cells | 4,000 compounds, 2% hits | shares compounds with MrgX1 antagonist | Fluo-4 calcium fluorescence, FDSS | fluorescence ratio F(max-min)/F0 at 10 µM;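 active means duplicate-averaged calcium fluorescence ratio at least three times the standard deviation of buffer wells, a nonspecific response in parental cells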
HEK293 Ca counter: MrgX1 allosteric activator counter-screen hit in parental HEK293 cells; 4,000 compounds, 0.4% hits; shares compounds with MrgX1 antagonist; fluorescence ratio F(max-min)/F0 at 10 µM; parental HEK293 calcium flux, Fluo-4 fluorescence ratio; active compounds read high;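 active means calcium fluorescence ratio, averaged over duplicates, at least 3 SD of the buffer-well ratio, meaning a nonspecific response in receptor-free cells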;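 further: untransfected parental HEK293 lacking MrgX1 used as counterscreen for MrgX1 allosteric activators; fluorescence change taken during the second addition on a kinetic imager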
HEK293 Ca cntr2: counter-screen for MrgX1 activators: effect in parental HEK293 cells | fluorescence ratio F(max-min)/F0 at 10 µM | shares compounds with MrgX1 antagonist | 4,000 compounds, 8.7% hits | Fluo-4 calcium fluorescence (FDSS); active compounds read high;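 active means calcium fluorescence ratio at least three times the spread of buffer wells, meaning a non-specific response in parental cells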
Active calls of the source: *; i = inactive; / = no result shown.

SMILES	MrgX1 agonist	RGS4 inh	Cl transport mod	RGS4 pot	MrgX1 antagonist	MrgX1 PAM	MrgX1 ant reconf	HEK293 Ca flux	HEK293 Ca counter	HEK293 Ca cntr2
N#Cc1nc(Cc2ccccc2)oc1NCCN1CCOCC1	i	i	/	i	-7.5*	i	i	i	i	i
CCn1c(=NC(=O)CN2C(=O)CCC2=O)sc2c(OC)ccc(OC)c21	i	i	/	i	-8.2*	i	i	i	i	i
O=C(NCCNC(=O)c1ccco1)c1ccc(Cl)c(Cl)c1	i	i	/	i	i	i	/	/	/	/
CC(C)C(=O)Nc1ccc(NC(=S)NC(=O)c2ccccc2F)cc1	i	i	/	i	i	i	/	/	/	/
CCCCN(C)C(=O)C1CCC(CNS(=O)(=O)c2ccc3c(c2)CC(C)N3C(=O)C2CC2)CC1 (centres undefined)	i	i	/	i	i	i	/	/	/	/
Cc1cc(NC(=O)CSc2nc(-c3cccnc3)ccc2C#N)no1	i	i	/	i	i	i	/	/	/	/
O=C(NNC(=S)Nc1ccc(Br)cc1)c1ccccc1	i	i	/	i	i	i	/	/	/	/
O=C(Cc1ccc2c(c1)OCCO2)c1c(O)cc(O)cc1O	i	i	-1.4	i	-5.2*	i	71%*	i	i	i
O=C(NCCO)C(=O)Nc1cc2c3c(c1)CC(=O)N3CCC2	i	i	/	i	i	i	/	/	/	/
CC(=O)Nc1ccc(NC(=O)N2CCCCC2)cc1	i	i	/	i	i	i	/	/	/	/
COc1ccc(OC)c(S(=O)(=O)Nc2ccc(CC(=O)O)cc2)c1	i	i	-0.74	i	-9.2*	i	i	i	i	i
CCn1c(N2CCN(Cc3ccc([N+](=O)[O-])cc3)CC2)nc2ccccc21	i	i	/	i	i	i	/	/	/	/
COc1ccc(C)cc1NC(=O)c1nnn(Cc2cc(C)ccc2C)c1N	i	i	-1.6	i	-5.2*	i	i	i	i	i
CCc1ccc(C(=O)COC(=O)CNC(=O)c2cccs2)cc1	i	i	-0.53	i	-6.2*	i	i	i	i	i
O=C(O)c1ccc2c(=O)n3c(nc2c1)/C(=C/c1cccc(Cl)c1Cl)CC3	i	i	/	i	i	i	/	/	/	/
CN(Cc1ccccc1)C(=O)c1ccc(NC(=O)c2ccccc2)cc1	i	i	/	i	-5.5*	i	i	i	i	i
CC(C)(C)NC(=O)c1cccc(NC(=O)c2ccc3c(c2)C(=O)N(C(C)(C)C)C3=O)c1	i	i	/	-7.1*	-11*	i	79%*	i	i	i
CCC(CC)C(=O)Nc1cccc(C(=O)Nc2ccc3c(c2)OCO3)c1	i	i	/	i	-6*	i	i	i	i	i
O=C(CN(c1ccccn1)S(=O)(=O)c1ccc(F)cc1)Nc1ccc(F)cc1F	i	i	0.7	i	-5.6*	i	i	i	i	i
CCOc1cccc(-c2c(C(=O)N/N=C(\C)c3cccnc3)nnn2-c2nonc2N)c1	i	i	/	i	i	i	/	/	/	/
NNC(=O)c1nc(-c2ccccc2)cc(-c2ccccc2)n1	i	i	/	i	i	i	/	/	/	/
CCC1CCC(N2CCN(c3cccc(OC)c3)CC2)CC1 (centres undefined)	i	i	/	i	i	i	/	/	/	/

Assay outcomes deposited in PubChem BioAssay by several laboratories.
